This is an account of results in ChEMBL document CHEMBL4402512, “In vitro and in silico elucidation of antidiabetic and anti-inflammatory activities of bioactive compounds from Momordica charantia L” (Bioorg Med Chem, 2019).

Activity calls are given as the source filed them. The calls are words filed in the database; no cut-off is given here.

In assay [1] the test system is RAW264.7. Put plainly: Anti-inflammatory activity in mouse RAW264.7 cells assessed as reduction in Cox2 mRNA expression at 25 uM pre-incubated for 1 hr before […] for 18 hrs by qRT-PCR analysis. The assay is classed as functional, cell-based. A digest of the protocol:
(§1)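 RAW 264.7 murine macrophages grown in RPMI 1640 with 10% FBS, penicillin/streptomycin, 37 °C, 5% CO2. Seeded at 5.0 × 10^5 cells/well and held 24 h, then given 25 μM compound for 1 h before LPS (1 µg/mL) for a further 18 h. Total RNA was extracted, 500 ng was reverse-transcribed to cDNA, and target mRNA was quantified by qRT-PCR.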
Background: Quantitative PCR measures a nucleic acid by following its amplification.

The test system of assay [2] is RAW264.7. Put plainly: Anti-inflammatory activity in mouse RAW264.7 cells assessed as reduction in iNOS mRNA expression at 25 uM pre-incubated for 1 hr before […] for 18 hrs by qRT-PCR analysis. The assay is classed as functional, cell-based. The gist of the method: as §1
Assay [3] deals with RAW264.7. Briefly: Anti-inflammatory activity in mouse RAW264.7 cells assessed as reduction in IL6 mRNA expression at 25 uM pre-incubated for 1 hr before […] for 18 hrs by qRT-PCR analysis. The assay is classed as functional, cell-based. A digest of the protocol:
as §1

Another assay has as its system Saccharomyces cerevisiae. Briefly: Inhibition of Saccharomyces cerevisiae alpha-glucosidase at 1.3 mM pre-incubated for 15 mins before p-nitrophenyl alpha-D-glucopyranoside substrate addition and measured after 30 mins. The gist of the method:
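The enzyme was Saccharomyces cerevisiae α-glucosidase, assayed by a published protocol with slight modifications. Each compound was tested at two levels, 10 and 20 µL. Acarbose served as positive control. Runs were in triplicate with three biological replications, reported as mean ± SD and analysed by one-way ANOVA.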

Assay [4] concerns RAW264.7. Put plainly: Anti-inflammatory activity in mouse RAW264.7 cells assessed as reduction in NFkappaB mRNA expression at 25 uM pre-incubated for 1 hr before […] for 18 hrs by qRT-PCR analysis. The assay is classed as functional, cell-based. The gist of the method:
as §1

The test system of assay [5] is RAW264.7. Put plainly: Anti-inflammatory activity in mouse RAW264.7 cells assessed as reduction in IL-1beta mRNA expression at 25 uM pre-incubated for 1 hr before […] for 18 hrs by qRT-PCR analysis. The assay is classed as functional, cell-based. The gist of the method: as §1
The target in assay [6] is Alpha amylase (Homo sapiens) (UniProt P0DUB6). Briefly: Inhibition of alpha-amylase (unknown origin) assessed as reduction in conversion of starch to glucose at 0.87 mM incubated for 1 hr relative to control. A digest of the protocol:
(§2)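 α-Amylase inhibition was measured by a published protocol with minor modifications. Test compounds were added at 10 and 20 µL, stated as equivalent to 0.43 and 0.86 mM. Acarbose was used at 0.067 and 0.13 mM. Runs were in triplicate with three biological replications and averaged, reported as mean ± SD with one-way ANOVA.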

Assay [7] has as its system RAW264.7. Put plainly: Anti-inflammatory activity in mouse RAW264.7 cells assessed as reduction in TNFalpha mRNA expression at 25 uM pre-incubated for 1 hr before […] for 18 hrs by qRT-PCR analysis. The assay is classed as functional, cell-based. The gist of the method: as §1
Assay [8] concerns the target Alpha amylase (Homo sapiens) (UniProt P0DUB6). Briefly: Inhibition of alpha-amylase (unknown origin) assessed as reduction in conversion of starch to glucose at 0.13 mM incubated for 1 hr relative to control. The gist of the method:
as §2

For orientation: inhibition means the percentage by which the read-out fell short of the control.

Sequence of Alpha amylase (Homo sapiens) (P0DUB6 whole entry, looked up): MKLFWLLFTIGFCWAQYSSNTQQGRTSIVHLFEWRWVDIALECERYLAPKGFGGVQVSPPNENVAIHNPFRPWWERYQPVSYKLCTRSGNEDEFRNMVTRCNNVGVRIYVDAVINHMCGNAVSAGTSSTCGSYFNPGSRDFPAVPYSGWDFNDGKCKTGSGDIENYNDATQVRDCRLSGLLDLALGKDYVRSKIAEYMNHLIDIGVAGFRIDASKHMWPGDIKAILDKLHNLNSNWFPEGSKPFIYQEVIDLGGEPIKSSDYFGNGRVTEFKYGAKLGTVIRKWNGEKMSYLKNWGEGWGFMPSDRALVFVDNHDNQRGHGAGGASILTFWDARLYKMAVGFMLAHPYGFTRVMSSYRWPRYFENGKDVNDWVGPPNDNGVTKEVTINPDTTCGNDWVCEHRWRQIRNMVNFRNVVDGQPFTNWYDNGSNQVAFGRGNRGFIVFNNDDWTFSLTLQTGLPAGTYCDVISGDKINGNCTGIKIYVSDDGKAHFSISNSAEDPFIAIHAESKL

For the compound `C[C@H](CC(O)C(O)C(C)(C)O)[C@H]1CC[C@@]2(C)[C@@H]3C=C[C@@]45OC[C@]3(CC[C@]12C)[C@@H]4CC[C@H](O[C@@H]1O[C@H](CO)[C@@H](O)[C@@H](O)[C@H]1O)C5(C)C` (some centres not stated), the inhibition result in the assay with RAW264.7 [1], in the assay with RAW264.7 [2], with RAW264.7 [3], in the assay on RAW264.7 [4] and with RAW264.7 [5] was “Active” in each case. Also, the inhibition with Saccharomyces cerevisiae worked out at 49.4%; in assay [6] it was 66.4%.
Take `O=C(O)c1cc(O[C@@H]2OC[C@@H](O)[C@H](O)[C@H]2O)ccc1O`: the inhibition entry in the assay on RAW264.7 [1], with RAW264.7 [2], with RAW264.7 [3], with RAW264.7 [4] and with RAW264.7 [5] was “Active” throughout. Besides, the figures for the inhibition (with Saccharomyces cerevisiae; in [6]) were 56.4% and 60.7%, respectively.
`COC(C)(C)/C=C/C[C@@H](C)[C@H]1CC[C@@]2(C)[C@@H]3[C@@H](O[C@@H]4O[C@H](CO)[C@@H](O)[C@H](O)[C@H]4O)C=C4[C@@H](CC[C@H](O)C4(C)C)[C@]3(C=O)CC[C@]12C`: the inhibition entry in the assay with RAW264.7 [1], in the assay with RAW264.7 [2], with RAW264.7 [4] and in the assay on RAW264.7 [5] was “Active” throughout. Also, in the assay with RAW264.7 [3], the inhibition result is “inactive”. Further, the inhibition in the assay with Saccharomyces cerevisiae worked out at 47.5%; in assay [6], 69%.
Regarding `COC(C)(C)/C=C/C[C@@H](C)[C@H]1CC[C@@]2(C)[C@@H]3C=C[C@@]45OC[C@]3(CC[C@]12C)[C@@H]4CC[C@H](O[C@@H]1O[C@H](CO)[C@@H](O)[C@@H](O)[C@H]1O)C5(C)C`, the inhibition entry in the assay on RAW264.7 [2], in the assay on RAW264.7 [4], in the assay on RAW264.7 [7] and in the assay on RAW264.7 [5] was “Active” in each case. Also, the figures for the inhibition (with Saccharomyces cerevisiae; in [6]) were 48.5% and 70.5%, respectively.
On to `C[C@H]1O[C@H](O[C@H]2[C@H](O)[C@@H](O)[C@@H](O[C@H]3[C@H](O)[C@@H](O)C(O)O[C@@H]3CO)O[C@@H]2CO)[C@H](O)[C@@H](O)[C@@H]1N[C@H]1C=C(CO)[C@@H](O)[C@H](O)[C@H]1O` (some centres not stated), for which the inhibition in assay [8] stood at 88%.
`C[C@H](C/C=C/C(C)(C)O)[C@H]1CC[C@@]2(C)[C@@H]3C=C[C@@]45OC[C@]3(CC[C@]12C)[C@@H]4CC[C@H](O[C@@H]1O[C@H](CO)[C@@H](O)[C@H](O)[C@H]1O)C5(C)C` [MOMORDICOSIDE I]: the inhibition result in the assay with RAW264.7 [1], with RAW264.7 [2], with RAW264.7 [3], in the assay with RAW264.7 [4] and with RAW264.7 [5] was “Active” throughout. Further, the inhibition in the assay with Saccharomyces cerevisiae came out at 35.1%; in [6], 64.2%.
For the compound `COC(C)(C)/C=C/C[C@@H](C)[C@H]1CC[C@@]2(C)[C@@H]3C=C[C@@]45OC[C@]3(CC[C@]12C)[C@@H]4CC[C@H](O[C@@H]1O[C@H](CO)[C@@H](O)[C@H](O)[C@H]1O)C5(C)C` [MOMORDICOSIDE F1], the inhibition result with RAW264.7 [1], in the assay with RAW264.7 [2], with RAW264.7 [4], in the assay on RAW264.7 [7] and in the assay with RAW264.7 [5] was “Active” each time. The figures for the inhibition (with Saccharomyces cerevisiae; in [6]) were 35.9% and 63.5%, respectively.
For the compound `C[C@H](C/C=C/C(C)(C)O)[C@H]1CC[C@@]2(C)[C@@H]3C=C[C@@]45OC[C@]3(CC[C@]12C)[C@@H]4CC[C@H](O[C@@H]1O[C@H](CO)[C@@H](O)[C@@H](O)[C@H]1O)C5(C)C` [MOMORDICOSIDE F2], the inhibition entry in the assay with RAW264.7 [2], with RAW264.7 [4] and with RAW264.7 [5] was “Active” each time. Besides, the inhibition was 42.4% with Saccharomyces cerevisiae and 63.7% in assay [6].
